Entries after “also recorded” stand apart in the source; their conditions may differ. Where no end group is shown, it is not given here.

This is an account of results in paper PMC2643122 (Molecular Microbiology, 2008).

The test system of one data set is DnaK. As to conditions: 2001, cited from earlier work; for binding by bacterial DnaK related to uptake and killing: ref Kragol et al.
The next data set concerns Candida albicans. The conditions noted are these: cited from earlier work.
In another data set the test system is C. albicans Ssa2p. As to conditions: ref Li et al., 2006; cited from earlier work.
Data set [1] concerns the target T1, rSsa2p (Candida albicans, UniProt P46587). In words: Limited thermolysin proteolysis of cross-linked rSsa2p–BHst 5 complexes. The format is binding. The conditions noted are these: thermolysin 5 μg ml^−1, 30°C, 1 h; silver-stained 15% SDS-PAGE.
For data set [2], the target named is T1, rSsa2p. In words: FPLC gel filtration determination of dissociation constants. The data set is classed as binding. On the technique in general: In gel filtration, larger molecules generally elute earlier.
The subject of another data set is human tissues. The conditions noted are these: discussion statement without its own reference; cited from earlier work.
The next data set has as its system yeast cells. The conditions noted are these: ref Koshlukova et al., 2000; Vylkova et al., 2007; cited from earlier work.
The subject of data set [3] is C. albicans. In words: Candidacidal assay of Hst 5. The format is cell-based, Candida albicans. The procedure, abridged:
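Strains (integrated at RP10 in ssa2Δ background) grown overnight in YPD with uridine 50 μg ml−1 at 30°C, washed twice in 10 mM NaPB, resuspended to 10^6 cells ml−1. Exposed to 15 μM Hst 5, 1 h, 30°C, 250 r.p.m. Diluted, 500 cells plated on YPD agar, 48 h room temperature. Percent death versus buffer-only cells. Three independent transformants per mutant; each assay repeated ≥3 times.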

The subject of data set [4] is C. albicans. In words: Hst 5 translocation assay. The format is cell-based, Candida albicans. The procedure, abridged: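 Early log-phase cells (1 × 10^8) were washed twice and suspended in 1 ml 10 mM NaPB, then given biotinylated Hst 5 (15 μM final) for 30 min at room temperature. Washed cells were pelleted at 3 300 g, 4°C, glass-bead disrupted and spun 15 700 g, 10 min. Cytosolic protein (10 μg) was separated by 16% Tricine SDS-PAGE, blotted with streptavidin-HRP, detected by ECL and quantified densitometrically. Means ± standard errors of triplicate independent assays.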

For data set [5] the following is noted: ref Li et al., 2006; cited from earlier work.

T1 sequence (P46587 whole entry): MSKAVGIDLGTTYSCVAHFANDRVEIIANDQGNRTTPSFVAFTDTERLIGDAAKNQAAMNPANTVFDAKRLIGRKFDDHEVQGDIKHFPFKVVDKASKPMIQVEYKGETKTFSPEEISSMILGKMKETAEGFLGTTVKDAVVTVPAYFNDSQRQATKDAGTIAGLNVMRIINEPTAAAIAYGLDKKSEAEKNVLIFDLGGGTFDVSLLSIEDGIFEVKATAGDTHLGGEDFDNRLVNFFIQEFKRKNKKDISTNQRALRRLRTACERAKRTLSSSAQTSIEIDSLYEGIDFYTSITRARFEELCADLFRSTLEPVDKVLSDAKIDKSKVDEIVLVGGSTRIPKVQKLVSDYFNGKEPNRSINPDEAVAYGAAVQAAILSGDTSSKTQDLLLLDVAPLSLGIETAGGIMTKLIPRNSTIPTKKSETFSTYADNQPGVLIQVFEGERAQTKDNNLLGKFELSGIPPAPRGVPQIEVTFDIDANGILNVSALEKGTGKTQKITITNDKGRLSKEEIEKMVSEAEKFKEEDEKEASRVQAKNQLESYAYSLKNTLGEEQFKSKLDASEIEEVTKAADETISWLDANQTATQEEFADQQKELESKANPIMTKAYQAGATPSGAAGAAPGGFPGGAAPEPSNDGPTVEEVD

Take “drosocin: cationic antimicrobial peptide (GKPRPYSPRPTSHPRPIRV; ends and bridges not checked; UniProt P36193 22-40, looked up)”: in the data set with DnaK, the “binding by bacterial DnaK related to uptake and killing” value is “shown to be related to their intracellular uptake and killing functions”.
“pyrrhocoricin: cationic antimicrobial peptide (VDKGSYLPRPTPPRPIYNRN; ends and bridges not checked; UniProt P37362 1-20, looked up)”: the “binding by bacterial DnaK related to uptake and killing” value with DnaK was “shown to be related to their intracellular uptake and killing functions”. Besides, the “probable interaction site on DnaK” value in the data set with DnaK (ref Otvos et al., 2000, Kragol et al.) is “C-terminal variable region of the lid domain outside the conventional peptide binding region”.
On to human β defensin 2, for which the “killing of candidal cells via uptake mechanism involving Ssa proteins” value in the data set on Candida albicans (ref Vylkova et al., 2006) was “can kill candidal cells”.
For `C[C@H](NC(=O)[C@H](Cc1cnc[nH]1)NC(=O)[C@H](CO)NC(=O)[C@@H](N)CC(=O)O)C(=O)N[C@@H](CCCCN)C(=O)N[C@@H](CCCNC(=N)N)C(=O)N[C@@H](Cc1cnc[nH]1)C(=O)N[C@@H](Cc1cnc[nH]1)C(=O)NCC(=O)N[C@@H](Cc1ccc(O)cc1)C(=O)N[C@@H](CCCCN)C(=O)N[C@@H](CCCNC(=N)N)C(=O)N[C@@H](CCCCN)C(=O)N[C@@H](Cc1ccccc1)C(=O)N[C@@H](Cc1cnc[nH]1)C(=O)N[C@@H](CCC(=O)O)C(=O)N[C@@H](CCCCN)C(=O)N[C@@H](Cc1cnc[nH]1)C(=O)N[C@@H](Cc1cnc[nH]1)C(=O)N[C@@H](CO)C(=O)N[C@@H](Cc1cnc[nH]1)C(=O)N[C@@H](CCCNC(=N)N)C(=O)NCC(=O)N[C@@H](Cc1ccc(O)cc1)C(=O)O` [Hst 5, Histatin 5], in the data set with C. albicans Ssa2p, the “association with Ssa2p compared with Ssa1p” value is listed as “stronger association”. In addition, the “effect of binding on thermolysin digestion sites of rSsa2p” value on rSsa2p [1] is “substantially alters available thermolysin digestion sites exposed for enzymatic cleavage”. In addition, at rSsa2p [2] (gel filtration with ATP or ADP), the “competition for nucleotide binding sites in Ssa2p” value is “does not compete for nucleotide binding sites in Ssa2p”. For the same compound, the “fold improvement of binding affinity by nucleotides” value on rSsa2p [2] (presence of nucleotides, gel filtration) is reported as 10 -fold. For the same compound, the “toxicity to human tissues” value in the data set on human tissues was “without being toxic to human tissues”. Also, in the data set on Candida albicans (SSA1 knockout, ref Li et al., 2006), the “resistance of SSA1 knockouts to Hst 5” value is listed as “only mildly resistant”. Also, in the data set with Candida albicans (SSA2 deletion, ref Li et al., 2006), the “intracellular uptake and killing in C. albicans SSA2 deletion mutants” value is given as “significantly reduced”. Also, in the data set with Candida albicans (associated with oral candidiasis, background statement without its own reference), the “fungicidal activity for Candida albicans and other fungal pathogens” value was “strongly fungicidal”. Besides, in the data set with Candida albicans (pre-treatment of cells, ref Zhu et al., 2006), the “inhibition of Hst 5 killing by drugs blocking endocytosis” value is listed as “inhibited by pre-treatment of cells with drugs blocking endocytosis”. For the same compound, the salt sensitivity entry in the data set on Candida albicans (ref Dong et al., 2003, Jang et al., 2008) is “salt sensitive”. The “selective leakage of intracellular ions and ATP” value in the data set on yeast cells was “induces selective leakage of intracellular ions and ATP from yeast cells”. Besides, the “reduction in cellular killing, Ssa2 150−156 mutant strain” value in the data set with C. albicans [3] (P1 mutant Ssa2(150−156A3) as printed, 15 μM Hst 5, 1 h at 30°C) is “approximately 20%”. Moreover, in the data set on C. albicans [3] (P1 mutant, result in words, 15 μM Hst 5, 1 h at 30°C), the “loss of killing function, Ssa2(150−156A4) strain” value is on record as “mild to moderate loss of function”. Further, the “killing, Ssa2(334−338A3) strain” value in the data set with C. albicans [3] (T2 mutant with defective cell wall secretion of Ssa2p, 15 μM Hst 5, 1 h at 30°C) was “reduced Hst 5 translocation and killing to levels of the ssa2Δ knockout; also recorded: significant loss of cytotoxic and transport functions”. Also, in the data set with C. albicans [3] (downstream T1 mutant, 15 μM Hst 5, 1 h at 30°C), the “killing, Ssa2(131−135A3) strain” value was “reduced, but did not prevent Hst 5 killing and intracellular uptake; also recorded: mild to moderate loss of function”. For the same compound, the “effect of mutations within Ssa2(342–355) on killing” value in the data set with C. albicans [3] (spot 32 region, data not shown) is on record as “did not alter Hst 5 killing or translocation”. The “time course of translocation” value with C. albicans [4] (BHst 5 15 μM, NaPB, room temperature) was “Translocation happens very rapidly following only 5 min incubation; also recorded: the majority of Hst 5 is translocated intracellularly after 30 min”. The “reduction in Hst 5 translocation, Ssa2 150−156 mutant strain” value with C. albicans [4] (P1 mutant Ssa2(150−156A3) as printed, BHst 5 15 μM) was “approximately 20%”. The “intracellular translocation, Ssa2(334−338A3) strain” value in the data set with C. albicans [4] (T2 mutant with defective cell wall secretion of Ssa2p, BHst 5 15 μM) was “reduced Hst 5 translocation and killing to levels of the ssa2Δ knockout”. For the same compound, in the data set on C. albicans [4] (downstream T1 mutant, BHst 5 15 μM), the “intracellular translocation, Ssa2(131−135A3) strain” value was “reduced, but did not prevent Hst 5 killing and intracellular uptake”. For the same compound, the “effect of mutations within Ssa2(342–355) on translocation” value in the data set on C. albicans [4] (spot 32 region, data not shown) is listed as “did not alter Hst 5 killing or translocation”. The “uptake in Ssa2p deletion mutants” value in the data set on C. albicans [4] (ssa2Δ) was “reduced but measurable uptake”. For the same compound, in data set [5], the self-aggregation result is “high propensity for self-aggregation”.
